Source: ChEMBL document CHEMBL1914395, “Design, synthesis, and biological evaluation of callophycin A and analogues as potential chemopreventive and anticancer agents” (Bioorg Med Chem, 2011)

Target: NAD(P)H dehydrogenase [quinone] 1 (Mus musculus) (UniProt Q64669)
Experiment: Induction of quinone reductase 1 activity in mouse Hepa-1c1c7 cells at 50 uM by MTT assay relative to untreated control
Format: cell-based
Settings: not given
Outline: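 Hepa 1c1c7 murine hepatoma cells treated with compound at 50 μM. QR1 measured by NADPH-dependent, menadiol-mediated reduction of MTT to formazan. Protein measured by crystal violet staining of identical plates. Specific activity is nmol formazan per mg protein per min. Induction ratio is treated versus DMSO-treated control.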

Chain of NAD(P)H dehydrogenase [quinone] 1 (Mus musculus) (Q64669 whole entry): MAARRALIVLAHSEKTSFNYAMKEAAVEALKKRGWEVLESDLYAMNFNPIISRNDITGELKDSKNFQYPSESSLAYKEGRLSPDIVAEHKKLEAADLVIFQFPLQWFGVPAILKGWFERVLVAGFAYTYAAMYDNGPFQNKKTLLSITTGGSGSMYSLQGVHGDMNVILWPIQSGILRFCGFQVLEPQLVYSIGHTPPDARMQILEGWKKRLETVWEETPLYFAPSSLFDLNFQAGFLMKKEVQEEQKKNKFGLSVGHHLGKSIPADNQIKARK

Question: For `C#CCN1Cc2[nH]c3ccccc3c2C[C@@H]1C(=O)OC`, which Ratio is on record?
Answer: 2

Question: With `C#CCN1Cc2[nH]c3ccccc3c2C[C@H]1C(=O)O` as the compound, how does the Ratio read?
Answer: 2.2

Question: With `COC(=O)[C@H]1Cc2c([nH]c3ccccc23)CN1Cc1ccccc1` as the compound, how does the Ratio read?
Answer: 1.2

Question: With `COC(=O)[C@H]1Cc2c([nH]c3ccccc23)CN1C(=O)NC(C)C` as the compound, how does the Ratio read?
Answer: 2.7

Test system: not listed separately
Experiment: Inhibition of TNF-alpha-induced NFkappaB activation in human HEK293 cells after 6 hrs by luciferase assay
Format: cell-based
Settings: HEK293, 6 h
Outline: (§1)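 Cells incubated 6 h with TNFα plus test compound, then luciferase activity measured. Results expressed as percent of TNFα-treated control. Screening concentration 50 μM.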

Question: With `COC(=O)[C@H]1Cc2c([nH]c3ccccc23)CN1Cc1ccccc1` as the compound, how does the IC50 read?
Answer: 44.2 µM

Question: For `COC(=O)[C@H]1Cc2c([nH]c3ccccc23)CN1C(=O)NC(C)C`, which IC50 is on record?
Answer: 21.2 µM

Target: NAD(P)H dehydrogenase [quinone] 1 (Mus musculus) (UniProt Q64669)
Experiment: Induction of quinone reductase 1 in mouse Hepa 1c1c7 cells assessed as concentration of compound required to double enzyme activity by MTT assay
Format: cell-based
Settings: not given
Outline: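 Dose-response in Hepa 1c1c7 cells, run for substances with induction ratio >2 at 50 μM. QR1 activity measured as menadiol-mediated, NADPH-dependent MTT reduction to formazan, normalised to crystal violet protein content. CD is the concentration that doubles specific activity relative to DMSO control.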

Question: Which CD does the source give for `C#CCN1Cc2[nH]c3ccccc3c2C[C@@H]1C(=O)OC` here?
Answer: 50 µM

Question: With `C#CCN1Cc2[nH]c3ccccc3c2C[C@H]1C(=O)O` as the compound, how does the CD read?
Answer: 18.7 µM

Question: For `COC(=O)[C@H]1Cc2c([nH]c3ccccc23)CN1C(=O)NC(C)C`, which CD is on record?
Answer: 8.6 µM

Test system: HEK293
Experiment: Inhibition of TNF-alpha-induced NFkappaB activation in human HEK293 cells assessed as cell survival at 50 uM after 6 hrs by luciferase assay relative to control
Format: cell-based
Settings: not given

Question: With `C#CCN1Cc2[nH]c3ccccc3c2C[C@@H]1C(=O)OC` as the compound, how does the Survival read?
Answer: 227%

Question: Which Survival does the source give for `C#CCN1Cc2[nH]c3ccccc3c2C[C@H]1C(=O)O` here?
Answer: 228%

Question: Which Survival does the source give for `COC(=O)[C@H]1Cc2c([nH]c3ccccc23)CN1Cc1ccccc1` here?
Answer: 77.1%

Question: Which Survival does the source give for `COC(=O)[C@H]1Cc2c([nH]c3ccccc23)CN1C(=O)NC(C)C` here?
Answer: 143%

Target: T1, Nitric oxide synthase, inducible (Mus musculus, UniProt P29477)
T1 sequence (P29477 whole entry): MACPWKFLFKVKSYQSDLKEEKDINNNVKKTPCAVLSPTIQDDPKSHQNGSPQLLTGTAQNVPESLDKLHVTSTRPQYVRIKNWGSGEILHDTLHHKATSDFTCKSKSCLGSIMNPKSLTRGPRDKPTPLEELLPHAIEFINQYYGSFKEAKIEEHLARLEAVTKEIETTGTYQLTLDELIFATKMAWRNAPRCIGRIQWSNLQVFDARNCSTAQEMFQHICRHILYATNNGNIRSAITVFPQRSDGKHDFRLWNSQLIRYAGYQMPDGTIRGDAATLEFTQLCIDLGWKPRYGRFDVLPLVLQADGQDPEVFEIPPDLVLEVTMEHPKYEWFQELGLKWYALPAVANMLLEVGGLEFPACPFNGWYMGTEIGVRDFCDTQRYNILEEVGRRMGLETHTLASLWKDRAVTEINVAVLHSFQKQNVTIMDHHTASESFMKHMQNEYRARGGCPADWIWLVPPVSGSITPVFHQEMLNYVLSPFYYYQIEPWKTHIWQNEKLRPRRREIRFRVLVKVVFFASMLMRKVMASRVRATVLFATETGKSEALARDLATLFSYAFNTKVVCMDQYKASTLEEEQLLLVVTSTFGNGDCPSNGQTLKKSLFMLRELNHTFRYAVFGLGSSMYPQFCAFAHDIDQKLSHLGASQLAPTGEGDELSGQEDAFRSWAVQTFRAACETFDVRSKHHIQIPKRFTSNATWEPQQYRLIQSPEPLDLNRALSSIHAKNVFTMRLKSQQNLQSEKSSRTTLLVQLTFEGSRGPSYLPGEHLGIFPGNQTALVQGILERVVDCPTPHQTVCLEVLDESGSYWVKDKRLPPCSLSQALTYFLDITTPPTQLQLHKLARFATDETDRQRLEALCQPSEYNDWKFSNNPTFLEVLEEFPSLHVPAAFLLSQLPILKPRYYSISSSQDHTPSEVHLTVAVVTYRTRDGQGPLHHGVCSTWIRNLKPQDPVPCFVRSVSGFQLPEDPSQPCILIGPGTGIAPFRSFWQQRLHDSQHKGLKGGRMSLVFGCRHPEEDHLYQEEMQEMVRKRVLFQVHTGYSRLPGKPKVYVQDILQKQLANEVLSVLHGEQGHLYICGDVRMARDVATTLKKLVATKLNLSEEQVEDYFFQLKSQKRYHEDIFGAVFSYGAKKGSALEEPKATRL
Experiment: Inhibition of iNOS-mediated nitric oxide production in LPS-stimulated mouse RAW 264.7 cells pretreated 15 mins before LPS challenge measured after 20 hrs relative to control
Format: cell-based
Settings: not given
Outline: (§2)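 RAW 264.7 cells cultured 24 h at 37°C, then given serially diluted compounds for 15 min before LPS (1 μg/mL) for 20 h. Nitrite in the medium measured with Griess reagent at 540 nm against a sodium nitrite standard curve. Cytotoxicity checked by SRB under the same conditions.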

Question: With `COC(=O)[C@H]1Cc2c([nH]c3ccccc23)CN1Cc1ccccc1` as the compound, how does the IC50 read?
Answer: 32.9 µM

Target: NAD(P)H dehydrogenase [quinone] 1 (Mus musculus) (UniProt Q64669)
Experiment: Induction of quinone reductase 1 activity in mouse Hepa-1c1c7 cells assessed as cell survival at 50 uM by MTT assay relative to control
Format: cell-based
Settings: not given

Question: With `C#CCN1Cc2[nH]c3ccccc3c2C[C@@H]1C(=O)OC` as the compound, how does the Survival read?
Answer: 77.2%

Question: With `C#CCN1Cc2[nH]c3ccccc3c2C[C@H]1C(=O)O` as the compound, how does the Survival read?
Answer: 91.9%

Question: With `COC(=O)[C@H]1Cc2c([nH]c3ccccc23)CN1Cc1ccccc1` as the compound, how does the Survival read?
Answer: 96.8%

Question: For `COC(=O)[C@H]1Cc2c([nH]c3ccccc23)CN1C(=O)NC(C)C`, which Survival is on record?
Answer: 77%

Target: T2, Aromatase (Homo sapiens, UniProt P11511)
T2 sequence (P11511 whole entry): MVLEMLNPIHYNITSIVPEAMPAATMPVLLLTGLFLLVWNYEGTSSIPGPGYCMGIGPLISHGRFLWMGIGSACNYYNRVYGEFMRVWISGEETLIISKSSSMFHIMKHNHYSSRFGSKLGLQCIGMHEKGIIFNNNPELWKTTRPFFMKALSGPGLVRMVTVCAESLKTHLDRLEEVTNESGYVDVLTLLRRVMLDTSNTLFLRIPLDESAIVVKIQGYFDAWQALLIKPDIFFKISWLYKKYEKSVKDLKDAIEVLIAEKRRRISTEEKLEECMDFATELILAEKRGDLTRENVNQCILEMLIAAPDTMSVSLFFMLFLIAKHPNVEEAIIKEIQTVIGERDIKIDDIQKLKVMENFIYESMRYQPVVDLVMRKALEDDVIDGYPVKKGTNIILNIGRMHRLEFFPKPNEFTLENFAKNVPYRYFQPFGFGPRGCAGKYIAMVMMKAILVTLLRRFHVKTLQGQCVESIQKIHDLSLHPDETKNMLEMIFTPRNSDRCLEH
Experiment: Inhibition of aromatase at 50 uM after 10 mins preincubation by plate reader relative to control
Settings: not given
Outline: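 CYP19 enzyme. Compound pre-incubated 10 min with an NADPH-regenerating system (NADP+, glucose 6-phosphate, G6PDH, MgCl2, albumin) in 50 mM potassium phosphate pH 7.4. Enzyme and 0.4 μM dibenzylfluorescein substrate then added, 30 min at 37 °C. Quenched with 2 N NaOH and incubated a further 2 h at 37 °C. Fluorescence read at ex 485/em 530 nm. Compound tested at 50 μM.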

Question: With `C#CCN1Cc2[nH]c3ccccc3c2C[C@@H]1C(=O)OC` as the compound, how does the inhibition at 50 µM read?
Answer: 31.7%

Question: For `C#CCN1Cc2[nH]c3ccccc3c2C[C@H]1C(=O)O`, which inhibition at 50 µM is on record?
Answer: 30.5%

Question: With `COC(=O)[C@H]1Cc2c([nH]c3ccccc23)CN1Cc1ccccc1` as the compound, how does the inhibition at 50 µM read?
Answer: 38.4%

Question: Which inhibition at 50 µM does the source give for `COC(=O)[C@H]1Cc2c([nH]c3ccccc23)CN1C(=O)NC(C)C` here?
Answer: 32.6%

Test system: HEK293
Experiment: Inhibition of TNF-alpha-induced NFkappaB activation in human HEK293 cells at 50 uM after 6 hrs by luciferase assay relative to control
Format: cell-based
Settings: not given
Outline: as §1

Question: For `C#CCN1Cc2[nH]c3ccccc3c2C[C@@H]1C(=O)OC`, which inhibition is on record?
Answer: 43.6%

Question: For `C#CCN1Cc2[nH]c3ccccc3c2C[C@H]1C(=O)O`, which inhibition is on record?
Answer: 50.2%

Question: Which inhibition does the source give for `COC(=O)[C@H]1Cc2c([nH]c3ccccc23)CN1Cc1ccccc1` here?
Answer: 54.4%

Question: For `COC(=O)[C@H]1Cc2c([nH]c3ccccc23)CN1C(=O)NC(C)C`, which inhibition is on record?
Answer: 73.7%

Target: T3, Nitric oxide synthase, inducible (Mus musculus) (UniProt P29477)
T3 sequence (whole entry): T1 sequence (P29477 whole entry)
Experiment: Inhibition of iNOS-mediated nitric oxide production in LPS-stimulated mouse RAW 264.7 cells assessed as cell survival at 50 uM pretreated 15 mins before LPS challenge measured after 20 hrs relative to control
Format: cell-based
Settings: not given
Outline: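 RAW 264.7 cells were incubated at 37°C, 5% CO2 for 24 h. They were then exposed to compound for 15 min before LPS (1 μg/mL) was added for 20 h. Cytotoxicity was measured by SRB staining under the same conditions. Survival is expressed as % relative to vehicle-treated controls at 50 μM.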

Question: Which Survival does the source give for `C#CCN1Cc2[nH]c3ccccc3c2C[C@@H]1C(=O)OC` here?
Answer: 114%

Question: For `C#CCN1Cc2[nH]c3ccccc3c2C[C@H]1C(=O)O`, which Survival is on record?
Answer: 126%

Question: Which Survival does the source give for `COC(=O)[C@H]1Cc2c([nH]c3ccccc23)CN1Cc1ccccc1` here?
Answer: 81.2%

Question: With `COC(=O)[C@H]1Cc2c([nH]c3ccccc23)CN1C(=O)NC(C)C` as the compound, how does the Survival read?
Answer: 89.4%

Test system: MCF7
Experiment: Antiproliferative activity against human MCF7 cells assessed as survival at 50 uM after 72 hrs by SRB assay relative to control
Format: functional
Settings: MCF7, 72 h, read-out: Survival
Outline: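 MCF7 cells (1 × 10^4 per well) were plated onto compound and kept at 37°C, 5% CO2 for 72 h. Cells were fixed in 10% TCA for 30 min and stained with 0.4% SRB in 1% acetic acid for 30 min. Bound dye was dissolved in 10 mM Tris (pH 10.0) and read at 515 nm. Survival is given as % of DMSO-treated controls, screened at 50 μM.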

Question: With `C#CCN1Cc2[nH]c3ccccc3c2C[C@H]1C(=O)O` as the compound, how does the viability at 50 µM read?
Answer: 112%

Question: For `COC(=O)[C@H]1Cc2c([nH]c3ccccc23)CN1C(=O)NC(C)C`, which viability at 50 µM is on record?
Answer: 66.1%

Target: T3, Nitric oxide synthase, inducible (Mus musculus)
Experiment: Inhibition of iNOS-mediated nitric oxide production in LPS-stimulated mouse RAW 264.7 cells at 50 uM pretreated 15 mins before LPS challenge measured after 20 hrs relative to control
Format: cell-based
Settings: not given
Outline: as §2

Question: Which inhibition does the source give for `C#CCN1Cc2[nH]c3ccccc3c2C[C@@H]1C(=O)OC` here?
Answer: 41.1%

Question: With `C#CCN1Cc2[nH]c3ccccc3c2C[C@H]1C(=O)O` as the compound, how does the inhibition read?
Answer: 7%

Question: With `COC(=O)[C@H]1Cc2c([nH]c3ccccc23)CN1Cc1ccccc1` as the compound, how does the inhibition read?
Answer: 74.7%

Question: Which inhibition does the source give for `COC(=O)[C@H]1Cc2c([nH]c3ccccc23)CN1C(=O)NC(C)C` here?
Answer: 16.2%
